Screening data: PubChem, Johns Hopkins Ion Channel Center
The list is not random: actives were taken first. Their share in the collection is about 3.1%.
KCNQ1 pot: potentiators or activators of KCNQ1 channel, primary screen, cell-based, thallium flux, high-throughput. Potassium voltage-gated channel subfamily KQT member 1 (Homo sapiens), P51787. AID 2648, 2010. CHO-K1 KCNQ1, thallium flux FluxOR fluorescence; stronger effect = higher value. B-score at 10 µM. 310,000 tested, 0.35% active;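 active = fluorescence ratio B-score, a plate-corrected score, at least three library SD, with initial intensity B-score within 5 SD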
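System: Stable KCNQ1 CHO-K1 line | Incubation: 90 min dye loading and 20 min compound exposure, both at room temperature | Measure: Ratio B score | Medium: Assay buffer for compound exposure, DMSO matched across wells | Compound dosing: Single-concentration screen | Probe or stimulus: K+/Tl+ depolarizing stimulus | Measured by: Kinetic FluxOR fluorescence, 10 s baseline plus 110 s post-stimulus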
KCNK9 inh: KCNK9 potassium channel inhibitors, primary screen, HEK293 cells, thallium flux; 310,000 tested, 1.2% active; FluxOR thallium flux fluorescence; stronger effect = lower value; AID 488922, 2010; Potassium channel subfamily K member 9 (Homo sapiens), Q9NPC2; B-score at 10 µM;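 active = ratio B-score over 3 SD below the library mean, with starting fluorescence within 5 SD of its mean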;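 note: negative B-score means less thallium flux so channel inhibition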
Target sequence (Q9NPC2 whole entry, looked up): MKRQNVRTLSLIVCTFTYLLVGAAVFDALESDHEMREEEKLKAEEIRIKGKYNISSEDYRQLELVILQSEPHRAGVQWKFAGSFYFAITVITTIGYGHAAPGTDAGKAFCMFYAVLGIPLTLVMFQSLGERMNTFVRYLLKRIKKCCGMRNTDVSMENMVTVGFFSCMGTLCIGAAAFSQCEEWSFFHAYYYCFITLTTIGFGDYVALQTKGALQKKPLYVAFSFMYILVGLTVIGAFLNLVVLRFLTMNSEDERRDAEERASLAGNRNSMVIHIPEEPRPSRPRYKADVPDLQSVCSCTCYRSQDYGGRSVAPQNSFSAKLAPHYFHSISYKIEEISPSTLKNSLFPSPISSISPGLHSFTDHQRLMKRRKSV
hERG rescue: hERG rescue from dofetilide block, primary screen, cell-based, CHO-hERG, FluxOR thallium flux, dofetilide IC70; Voltage-gated inwardly rectifying potassium channel KCNH2 (Homo sapiens), Q12809; dofetilide IC70 present; activation (rescue from dofetilide block), less the hit threshold, % at 10 µM; 310,000 tested, 0.51% active;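 active = activation above the mean of controls blocked by dofetilide plus 5 SD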;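 note: thallium influx through hERG after potassium depolarization seen as dye fluorescence rise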
KCNQ1 inh: inhibitors of human KCNQ1 channel, primary screen, cell-based, thallium flux, high-throughput. 310,000 tested, 1.3% active. AID 2642, 2010. B-score at 10 µM. CHO-K1 KCNQ1, FluxOR thallium flux fluorescence; stronger effect = higher value. Potassium voltage-gated channel subfamily KQT member 1 (Homo sapiens), P51787;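 active = compounds whose thallium flux B-score, printed positive for inhibition, exceeds three library SD while starting fluorescence stays within three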;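 note: channel opened by potassium depolarization with thallium stimulus after 20 min compound exposure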
KCNK3 block: human KCNK3 channel inhibitors, primary screen, CHO cells, FluxOR thallium flux, B-score; 340,000 tested, 0.84% active; FluxOR fluorescence; stronger effect = lower value; AID 602410, 2012; B-score at 10 µM; Potassium channel subfamily K member 3 (Homo sapiens), O14649;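 active = B-score under library mean minus 4 SD, starting fluorescence ratio at most library mean plus 5 SD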;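 note: more negative B-score means stronger inhibition of thallium flux through KCNK3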
* hit, by the source's call; i = inactive; / = not tested or not shown.

SMILES	KCNQ1 pot	KCNK9 inh	hERG rescue	KCNQ1 inh	KCNK3 block
Cc1ccc(CC(=O)c2ccc(Cl)cc2)cc1	i	i	-7	i	i
Cc1ccc(Cl)cc1NC(=S)N(Cc1cccnc1)Cc1ccccc1Cl	i	i	-3	6*	i
CCc1ccc(NC(=O)c2ccc(NC3=NC4CS(=O)(=O)CC4S3)cc2)cc1 (stereo not drawn)	i	i	-3	i	i
O=C(c1ccccc1)c1nn(-c2cccc(Cl)c2)ccc1=O	i	i	-7	i	i
c1ccc(-c2cn(C[C@H]3CC[C@H](Cn4cc(-c5ccccn5)nn4)O3)nn2)nc1	i	i	-4	i	i
O=S(=O)(CCSc1ccccn1)c1nc2ccccc2s1	i	i	-18	6*	i
Cn1ccc(NC(=O)c2ccc([N+](=O)[O-])cc2)n1	/	/	/	/	i
CC(CN1CCN(Cc2ccccc2)CC1)c1ccccc1 (stereo not drawn)	i	i	-4	i	i
CC(C)OC(=O)CN1C(=O)S/C(=C/c2ccc(N3CCCCC3)o2)C1=O	i	-7.8*	0	i	i
CC12CCC(=O)N1C(C(=O)N1CCN(c3cccc(Cl)c3)CC1)CS2 (stereo not drawn)	/	/	/	/	i
Oc1c(Br)cc(Br)cc1C=Nc1cccc2ncccc12	13*	i	4.8*	i	i
COCCNC(=O)C(c1ccc(C)o1)N(Cc1ccc(OC)cc1)C(=O)Cn1nnc2ccccc21 (stereo not drawn)	i	i	6.5*	i	i
COc1cc(OC)c(OC)cc1CNCCNC(=O)c1ccco1	i	i	-3	i	i
CC(=O)Nc1ccc2nc(C3CC3)n(Cc3ccc(Cl)cc3)c(=O)c2c1	i	i	-16	i	i
COC(=O)C1=C(C)NC(=O)/C1=C\c1cc(C)n(-c2cccc(C)c2)c1C	i	i	-17	9*	i
O=C(NCCc1csc(-c2ccc(Cl)cc2)n1)c1ccco1	i	i	-15	i	i
COC(=O)[C@@H](c1ccccc1)N(C)S(=O)(=O)c1cccc(S(=O)(=O)N(C)[C@@H](C(=O)OC)c2ccccc2)c1	i	-7*	-3	i	i
CC(C)OC(=O)c1cc(NC(=S)Nc2ccc([N+](=O)[O-])cc2)cc(C(=O)OC(C)C)c1	i	i	-18	10*	i
Cc1noc(/C=C/c2ccc(-c3ccccc3Cl)o2)c1[N+](=O)[O-]	i	i	-6	7*	i
COc1cc(C=O)ccc1OCCOc1ccccc1[N+](=O)[O-]	i	i	-11	i	i
CC(=O)Nc1ccc(S(=O)(=O)N2CCSC2c2ccco2)cc1 (stereo not drawn)	i	i	-10	i	i
C[C@@H]1CC=C[C@H]2[C@H]1C(=O)N(Cc1ccccc1)[C@H]2c1ccc(F)c(Br)c1	i	-19*	-26	10*	/
COc1ccc(NC(=O)CN2C(=O)S/C(=C/c3cccn3-c3ccc(C(=O)O)cc3)C2=O)cc1	i	i	16*	i	i
Cc1[nH]c(-c2ccccn2)nc(=S)c1Cl	41*	i	52*	i	i
Cc1ccc(C)c(S(=O)(=O)C(C#N)c2nc3ccccc3nc2N2CCOCC2)c1 (stereo not drawn)	i	i	-6	i	i
CCOc1ccc(NC(=O)CSc2nnc(C3CC3)n2N)cc1	i	i	-13	i	i
Cc1ccc(C(=O)NNC(=O)CCCCC(=O)NNC(=O)c2ccc(C)cc2)cc1	9*	i	-1	i	i
COc1ccc2[nH]c3c(N4CC(C)OC(C)C4)ncnc3c2c1 (stereo not drawn)	i	i	-11	i	/
CCCCn1c(-c2csc(C(C)C)c2)n[nH]c1=S	i	i	5.0*	i	i
OCCCNCc1ccc(N(c2ccccc2)c2ccccc2)cc1	i	i	-9	i	i
